Measurements published in ChEMBL document CHEMBL1129543, “Synthesis and evaluation of N-(phenylacetyl)trifluoromethanesulfonamides as anticonvulsant agents” (J Med Chem, 1996).

What was measured:
Mus musculus [1] = species on record: Mus musculus; assay: Time to peak activity was evaluated by Maximal electroshock seizure test in hours; assay type: functional
Mus musculus [2] = assay: Anti-seizure activity was evaluated by Neurologic toxicity (rotarod test) at dose 600 mg/kg after 4.0 hours; + denotes neurotoxicity; assay type: functional, organism-based; set-up: dose 600 mg/kg
In short: (§1)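 Phase I neurotoxicity in mice by rotorod ataxia test. Compound given ip at 30, 100, 300 or 600 mg/kg in 30% PEG 400, read 0.5 h and 4 h after. Scored ++++ to + for toxicity at 30 to 600 mg/kg; - means no toxicity.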

Rattus norvegicus [3] = species on record: Rattus norvegicus; assay: Protective index (TD50/ED50) was determined against scMet induced seizure in rat.; assay type: functional
In short: (§2)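 Oral dosing in 30% PEG 400: phase IV in mice (0.01 mL/g), phase VI in Sprague-Dawley rats (0.004 mL/g). ED50/TD50 found as in phase II, at the stated time of peak effect. MES current 50 mA in mice, 150 mA in rats. Toxicity by rotorod in mice; positional sense, gait and stance in rats. PI = TD50/ED50.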

Mus musculus [4] = assay: Median toxic dose was evaluated by […] through intraperitoneal administration; assay type: functional
Mus musculus [5] = assay: Anti-seizure activity was evaluated by Subcutaneous pentylenetetrazole seizure test at dose 300 mg/kg after 0.5 hours; ++ denotes antiseizure activity; assay type: functional, organism-based; set-up: dose 300 mg/kg
In short: (§3)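 Phase I screen in mice: ip dosing at 30, 100, 300 and 600 mg/kg in 30% PEG 400, read 0.5 h and 4 h after. Pentylenetetrazol given sc at CD97 (85 mg/kg). Protection means no clonic spasm of at least 5 s over 30 min. Scored ++++ to + for 30 to 600 mg/kg.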

Mus musculus [6] = assay: Anti-seizure activity was evaluated by Maximal electroshock seizure (MES) test at dose 100 mg/kg after 0.5 hours; +++ denotes antiseizure activity; assay type: functional, organism-based; set-up: dose 100 mg/kg
In short: (§4)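 Phase I screen in mice: ip injection at 30, 100, 300 and 600 mg/kg in 30% PEG 400 (0.01 mL/g). Test run 0.5 h and 4 h after dosing. 60-Hz AC, 50 mA, via corneal electrodes for 0.2 s. Protection means abolition of hind-leg tonic extension. Scored ++++ to + for activity at 30 to 600 mg/kg.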

Mus musculus [7] = assay: Median effective dose was evaluated by subcutaneous pentylenetetrazole seizure test through intraperitoneal administration; assay type: functional
In short: (§5)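 Phase II in mice, ip dosing in 30% PEG 400. Groups of 6-12 mice per dose until at least three points fall in 10-90% protection. […] MES: 50 mA, 0.2 s corneal. scMet: pentylenetetrazol 85 mg/kg sc.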

Mus musculus [8] = species on record: Mus musculus; assay: Time to peak toxicity was evaluated by Maximal electroshock seizure test in hours; assay type: functional
Rattus norvegicus [9] = species on record: Rattus norvegicus; assay: Protective index (TD50/ED50) was determined against MES induced seizure in rat.; assay type: functional; in short: as §2
Mus musculus [10] = assay: Median effective dose was evaluated by Maximal electroshock seizure test through intraperitoneal administration; assay type: functional; conditions: ip; in short: as §5
Mus musculus [11] = assay: Anti-seizure activity was evaluated by Neurologic toxicity (rotarod test) at dose 300 mg/kg after 0.5 hours; ++ denotes antiseizure activity; assay type: functional, organism-based; set-up: dose 300 mg/kg; in short: as §1
Mus musculus [12] = assay: Anti-seizure activity was evaluated by Neurologic toxicity (rotarod test) at dose 600 mg/kg after 0.5 hours; + denotes neurotoxicity; assay type: functional, organism-based; set-up: dose 600 mg/kg; in short: as §1
Mus musculus [13] = assay: Anti-seizure activity was evaluated by Maximal electroshock seizure (MES) test at dose 300 mg/kg after 0.5 hours; ++ denotes antiseizure activity; assay type: functional, organism-based; set-up: dose 300 mg/kg; in short: as §4
Mus musculus [14] = assay: Anti-seizure activity was evaluated by Neurologic toxicity (rotarod test) at dose 300 mg/kg after 4.0 hours; ++ denotes antiseizure activity; assay type: functional, organism-based; set-up: dose 300 mg/kg; in short: as §1
Mus musculus [15] = assay: Anti-seizure activity was evaluated by Subcutaneous pentylenetetrazole seizure test at dose 100 mg/kg after 0.5 hours; +++ denotes antiseizure activity; assay type: functional, organism-based; set-up: dose 100 mg/kg; in short: as §3
Rattus norvegicus [16] = assay: (§6) Time to peak effect in Rats was evaluated by Maximal electroshock seizure (MES) test in hours by oral administration; assay type: functional
In short: as §2, with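 “in rats. PTZ sc 85 mg/kg in mice, 70 mg/kg in rats. Toxicity by” for “in rats. Toxicity by”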

Mus musculus [17] = species on record: Mus musculus; assay: Median hypnotic dose was evaluated by loss of righting reflex; assay type: functional
Mus musculus [18] = assay: Inhibition of seizures induced in mice by a convulsant dose of bicuculline through ip administration; assay type: functional
In short: (§7)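 Phase V differentiation in mice: test drug given ip at time of peak therapeutic effect, then the CD₉₇ of each convulsant (picrotoxin, bicuculline, strychnine) given ip as a 0.5% solution; observation 30 min for bicuculline and strychnine, 45 min for picrotoxin. Drug in 30% PEG 400, 0.01 mL/g. ED₅₀ with 95% confidence intervals from ≥3 points in the 10-90% protection range, groups of 6-12 mice.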

Rattus norvegicus [19] = assay: (§8) Time to peak effect in Rats was evaluated by Subcutaneous pentylenetetrazole seizure test in hours by oral administration; assay type: functional
In short: as §2, with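 “in rats. PTZ sc 85 mg/kg in mice, 70 mg/kg in rats. Toxicity by” for “in rats. Toxicity by”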

Mus musculus [20] = assay: Inhibition of seizures induced in mice by a convulsant dose of strychnine through ip administration; assay type: functional; in short: as §7
Mus musculus [21] = assay: Time to peak effect in mice was evaluated by Maximal electroshock seizure (MES) test in hours by oral administration; assay type: functional
In short: as §2, with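 “in rats. PTZ sc 85 mg/kg in mice, 70 mg/kg in rats. Toxicity by” for “in rats. Toxicity by”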

Mus musculus [22] = assay: Time to peak effect in mice was evaluated by Neurologic toxicity (rotarod test) in hours by oral administration; assay type: functional
In short: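 Oral dosing in mice in 30% PEG 400 (0.01 mL/g). Neurologic deficit was scored by the rotorod ataxia test, and the time of peak effect was given in hours.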

Mus musculus [23] = assay: Time to peak effect in mice was evaluated by Subcutaneous pentylenetetrazole seizure test in hours by oral administration; assay type: functional
In short: as §2, with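 “in rats. PTZ sc 85 mg/kg in mice, 70 mg/kg in rats. Toxicity by” for “in rats. Toxicity by”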

Rattus norvegicus [24] = assay: (§9) Median Effective dose was evaluated by Subcutaneous pentylenetetrazole seizure test in Rats by oral administration; assay type: functional
Rattus norvegicus [25] = assay: (§10) Time to peak effect in Rats was evaluated by Neurologic toxicity (rotarod test) in hours by oral administration; assay type: functional
Mus musculus [26] = assay: Median Effective dose was evaluated by Subcutaneous pentylenetetrazole seizure test in mice by oral administration; assay type: functional
Mus musculus [27] = assay: Median lethal dose was evaluated by mortality after 24 hr through ip injection administration; assay type: functional
In short: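 Mice were dosed ip in 30% PEG 400. Mortality was scored 24 h after injection in groups of eight. The 24-h LD₅₀ was derived as for the ED₅₀/TD₅₀, with 95% confidence intervals.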

Mus musculus [28] = assay: as §8; assay type: functional
In short: (§11)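 Oral dosing in Sprague-Dawley rats (30% PEG 400, 0.004 mL/g). Time to peak effect, in hours, was read in the MES test (150 mA, 60 Hz, corneal, 0.2 s; loss of tonic hind-leg extension) and in the scMet test (pentylenetetrazol 70 mg/kg sc; no clonus ≥5 s within 30 min).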

Mus musculus [29] = assay: Median Effective dose was evaluated by Maximal electroshock seizure (MES) test in mice by oral administration up to 2000 mg/kg; f=no protection; assay type: functional, organism-based; set-up: dose 2000 mg/kg
Mus musculus [30] = assay: as §6; assay type: functional; in short: as §11
Mus musculus [31] = assay: Inhibition of picrotoxin-induced seizures in mice by ip administration at 250-1000 mg/kg (h= maximum 62.5% protection); assay type: functional, organism-based; in short: as §7
Mus musculus [32] = assay: […] was evaluated by Neurologic toxicity (rotarod test) in mice by oral administration; assay type: functional
In short: as §2, with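 “in rats. PTZ sc 85 mg/kg in mice, 70 mg/kg in rats. Toxicity by” for “in rats. Toxicity by”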

Mus musculus [33] = assay: as §9; assay type: functional
Mus musculus [34] = assay: as §10; assay type: functional
Mus musculus [35] = assay: Median Effective dose was evaluated by Maximal electroshock seizure (MES) test in Rats by oral administration up to 1200 mg/kg; g= no protection; assay type: functional, organism-based; set-up: dose 1200 mg/kg
Mus musculus [36] = assay: Anti-seizure activity was evaluated by Maximal electroshock seizure (MES) test at dose 100 mg/kg after 4.0 hours; +++ denotes antiseizure activity; assay type: functional, organism-based; set-up: dose 100 mg/kg; in short: as §4
Mus musculus [37] = assay: Anti-seizure activity was evaluated by Subcutaneous pentylenetetrazole seizure test at dose 300 mg/kg after 4.0 hours; ++ denotes antiseizure activity; assay type: functional, organism-based; set-up: dose 300 mg/kg; in short: as §3

Compound	TPE (Mus musculus [1])	Activity (Mus musculus [2])	PI (Rattus norvegicus [3])	TD50 (Mus musculus [4]) [mg/kg]	Activity (Mus musculus [5])	Activity (Mus musculus [6])	ED50 (Mus musculus [7]) [mg/kg]	TPE (Mus musculus [8])	PI (Rattus norvegicus [9])	ED50 (Mus musculus [10]) [mg/kg]	Activity (Mus musculus [12])	HD50 (Mus musculus [17]) [mg/kg]	ED50 (Mus musculus [18]) [mg/kg]	TPE (Mus musculus [21]) [h]	TPE (Mus musculus [22]) [h]	TPE (Mus musculus [23]) [h]	ED50 (Mus musculus [26]) [mg/kg]	also measured
O=C(Cc1ccc([N+](=O)[O-])cc1)NS(=O)(=O)C(F)(F)F	4	Antiseizure activity	24	482	Antiseizure activity	Antiseizure activity	20	6	39	12	–	–	–	–	–	–	–	Activity (Mus musculus [11]): Antiseizure activity
O=C(Cc1ccc(Cl)cc1)NS(=O)(=O)C(F)(F)F	4	–	4.2	206	–	–	49	4	27	7.6	Antiseizure activity	–	–	–	–	–	–	Activity (Mus musculus [13]): Antiseizure activity; Activity (Mus musculus [14]): Antiseizure activity; Activity (Mus musculus [15]): Antiseizure activity
CCCC(CCC)C(=O)O [VALPROIC ACID]	0.25	–	–	–	–	–	149	0.25	–	–	–	885	360	1	2	1	388	TPE (Rattus norvegicus [16]): 0.5 h; TPE (Rattus norvegicus [19]): 0.5 h; ED50 (Mus musculus [20]): 387 mg/kg; ED50 (Rattus norvegicus [24]): 180 mg/kg; TPE (Rattus norvegicus [25]): 1 h
CCC1(C)CC(=O)NC1=O (centres undefined) [ETHOSUXIMIDE]	0.5	–	–	441	–	–	130	0.5	–	> 1000	–	850	459	0.5	1	0.5	193	LD50 (Mus musculus [27]): 1810 mg/kg; TPE (Mus musculus [28]): 2 h; ED50 (Mus musculus [29]): No protection; TPE (Mus musculus [30]): 2 h; ED50 (Mus musculus [31]): Max protection; TD50 (Mus musculus [32]): 879 mg/kg; ED50 (Mus musculus [33]): 54 mg/kg; TPE (Mus musculus [34]): 2 h; ED50 (Mus musculus [35]): No protection
COc1cccc(CC(=O)NS(=O)(=O)C(F)(F)F)c1	2	Antiseizure activity	4.2	325	Antiseizure activity	Antiseizure activity	77	2	17	19	Antiseizure activity	–	–	–	–	–	–	Activity (Mus musculus [36]): Antiseizure activity; Activity (Mus musculus [37]): Antiseizure activity
